Here are results for 1 compound from ChEMBL document CHEMBL4602675, “The Marine Natural Product Manzamine A Inhibits Cervical Cancer by Targeting the SIX1 Protein” (J Nat Prod, 2020).

Assay [1] concerns the target T1, Protein E7 (Human papillomavirus 16) (UniProt P03129).
T1 sequence (whole entry): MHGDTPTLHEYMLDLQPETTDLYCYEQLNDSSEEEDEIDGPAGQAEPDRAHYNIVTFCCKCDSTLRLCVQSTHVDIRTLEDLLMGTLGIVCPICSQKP
The assay can be described thus: Inhibition of Human papillomavirus type16 derived E7 in human CaSki cells assessed as decrease in phosphorylation of Rb at 2 to 4 uM after 48 hrs by Western blot analysis. In kind it is cell-based. The conditions noted are these: Ca-Ski. The method, boiled down:
(§1)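 Cells were seeded at 1 × 10^6 per 100 mm dish and treated next day with 2 or 4 μM for 48 h. They were trypsinised, PBS-washed and lysed in RIPA with protease inhibitors. Equal protein was run on SDS-PAGE and transferred to PVDF. Primary antibodies were used at 1:500, with BSA 3% for blocking and antibodies for CK2α, Rb and pRb, otherwise 5% milk in TBST. HRP secondary at 1:2000, chemiluminescence detection.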

The subject of another assay is HeLa. The assay can be described thus: Cell cycle arrest in human HeLa cells assessed as accumulation at G2/M phase at 4 uM after 72 hrs by propidium iodide staining based flow cytometric analysis (reference value: 12.6%). The class given is functional. The method, boiled down: (§2)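 Cells in DMEM/10% FBS at 37 °C, 5% CO2 were given 4 μM for 24, 48 or 72 h, with DMSO as control. After trypsinization they were fixed in chilled 70% ethanol on ice for 30 min, treated with RNase A (1 mg/mL) for 30 min at room temperature, and stained with PI (20 μg/mL). At least 10 000 events were read by flow cytometry to give sub-G1, G0/G1, S and G2/M fractions; mean ± SEM.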
A general note: Flow cytometry measures light scatter and fluorescence of single cells or particles in a stream.

The test system of assay [2] is C-33-A. Put plainly: Cell cycle arrest in human C33A cells assessed as accumulation at G2/M phase at 4 uM after 24 hrs by propidium iodide staining based flow cytometric analysis (reference value: 26.2%). In kind it is functional. The essentials: as §2
Assay [3] deals with C-33-A. The assay can be described thus: Cell cycle arrest in human C33A cells assessed as accumulation at Sub G1 phase at 4 uM after 24 hrs by propidium iodide staining based flow cytometric analysis (reference value: 0.7%). In kind it is functional. The method, boiled down: as §2
Assay [4] deals with T2, Homeobox protein SIX1 (Homo sapiens) (UniProt Q15475).
T2 sequence (whole entry): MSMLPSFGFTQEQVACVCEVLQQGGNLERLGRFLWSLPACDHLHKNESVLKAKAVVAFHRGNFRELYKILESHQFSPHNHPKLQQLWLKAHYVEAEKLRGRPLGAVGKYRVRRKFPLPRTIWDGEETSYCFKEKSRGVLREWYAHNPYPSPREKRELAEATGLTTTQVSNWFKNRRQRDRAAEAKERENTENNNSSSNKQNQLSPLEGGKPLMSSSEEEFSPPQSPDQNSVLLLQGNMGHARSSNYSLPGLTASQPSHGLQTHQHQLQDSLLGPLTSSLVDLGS
The assay can be described thus: Inhibition of SIX1 in human C33A cells at 2 to 4 uM after 48 hrs by Western blot analysis. The class given is cell-based. The conditions noted are these: C-33-A. The essentials:
as §1
In general terms: In western blotting, separated proteins are transferred to a membrane and probed.

For assay [5], the system named is SiHa. The assay can be described thus: Induction of apoptosis in human SiHa cells assessed as early apoptotic cells at 4 uM after 24 hrs by Annexin V-FITC/PI double staining based flow cytometric analysis (reference value: 5.4%). In kind it is functional.
Assay [6] deals with Casein kinase II subunit alpha (Homo sapiens) (UniProt P68400). The assay can be described thus: Inhibition of CK2alpha in human HeLa cells at 2 to 4 uM after 48 hrs by Western blot analysis. In kind it is cell-based. The essentials:
as §1

Assay [7] has as its system C-33-A. The assay can be described thus: Cell cycle arrest in human C33A cells assessed as increase in p21 protein expression at 2 to 4 uM after 48 hr by Western lot analysis. In kind it is functional, cell-based. The method, boiled down:
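Western blot. 1 × 10^6 cells were seeded per 100 mm dish and exposed the next day to 2 or 4 μM for 48 h. Cells were trypsinized and lysed in RIPA buffer with protease inhibitors. Equal protein was run on SDS-PAGE and transferred to PVDF, which was blocked in 5% milk/TBST. Anti-p53 and anti-p21 (also GAPDH) were used at 1:500 and HRP secondary at 1:2000; chemiluminescent detection.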

Assay [8] relates to C-33-A. The assay can be described thus: Cell cycle arrest in human C33A cells assessed as accumulation at Sub G1 phase at 4 uM after 72 hrs by propidium iodide staining based flow cytometric analysis (reference value: 0.7%). In kind it is functional. The essentials:
as §2

Assay [9] relates to C-33-A. Put plainly: Induction of apoptosis in human C33A cells assessed as apoptotic cells at 4 uM after 48 hrs by Annexin V-FITC/PI double staining based flow cytometric analysis (reference value: 17.3%). The class given is functional.
The test system of assay [10] is Ca-Ski. Put plainly: Induction of apoptosis in human CaSki cells assessed as viable cells at 4 uM after 24 hrs by Annexin V-FITC/PI double staining based flow cytometric analysis (reference value: 84%). In kind it is functional. The following applies: read-out: Activity.
Assay [11] concerns the target T2, Homeobox protein SIX1 (Homo sapiens). The assay can be described thus: Potency index, ratio for inhibition activity of apigenin to test compound for inhibition of SIX1 in human HeLa cells after 48 hrs by Western blot analysis. The class given is cell-based. The essentials:
(§3)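 Cells plated at 1 × 10^6 per 100 mm dish and treated next day for 48 h with test compound (2 or 4 μM) or apigenin (10, 20 or 40 μM). RIPA lysates with protease inhibitors; equal protein loaded for SDS-PAGE, then PVDF transfer. Blocked in 5% milk/TBST (3% BSA for CK2α); anti-SIX1 or anti-CK2α 1:500, HRP secondary 1:2000; chemiluminescent detection.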

In assay [12] the test system is SiHa. The assay can be described thus: Induction of apoptosis in human SiHa cells assessed as viable cells at 4 uM after 24 hrs by Annexin V-FITC/PI double staining based flow cytometric analysis (reference value: 90.8%). The class given is functional. The conditions noted are these: read-out: Activity.
Assay [13] concerns the target T2, Homeobox protein SIX1 (Homo sapiens). Put plainly: Potency index, ratio for inhibition activity of apigenin to test compound for inhibition of SIX1 in human SiHa cells after 48 hrs by Western blot analysis. The class given is cell-based. The essentials: as §3
Assay [14] deals with Casein kinase II subunit alpha (Homo sapiens) (UniProt P68400). The assay can be described thus: Potency index, ratio for inhibition activity of apigenin to test compound for inhibition of CK2alpha in human HeLa cells after 48 hrs by Western blot analysis. The class given is cell-based. The essentials: as §3
In assay [15] the test system is C-33-A. The assay can be described thus: Inhibition of colony formation in human C33A cells at 2 to 4 uM afer 1 week by crystal violet staining based assay. In kind it is functional, cell-based. The essentials: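 Cells were grown in DMEM with 10% FBS, seeded at 1 × 10^3 cells/ml in six-well plates, incubated overnight, then exposed to 2 or 4 μM at 37 °C under 5% CO2 for one week. Colonies were fixed with 4% paraformaldehyde, stained with 0.5% crystal violet and photographed.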

Assay [16] relates to Ca-Ski. The assay can be described thus: Induction of apoptosis in human CaSki cells assessed as late apoptotic cells at 4 uM after 48 hrs by Annexin V-FITC/PI double staining based flow cytometric analysis (reference value: 9.1%). The class given is functional.
The subject of assay [17] is C-33-A. Put plainly: Induction of apoptosis in human C33A cells assessed as early apoptotic cells at 4 uM after 24 hrs by Annexin V-FITC/PI double staining based flow cytometric analysis (reference value: 4.3%). In kind it is functional.
Assay [18] deals with Ca-Ski. The assay can be described thus: Cell cycle arrest in human CaSki cells assessed as accumulation at G0/G1 phase at 4 uM after 48 hrs by propidium iodide staining based flow cytometric analysis (reference value: 54.1%). The class given is functional. The method, boiled down:
as §2

For assay [19], the target named is T2, Homeobox protein SIX1 (Homo sapiens). Put plainly: Inhibition of SIX1 in human HeLa cells at 2 to 4 uM after 48 hrs by Western blot analysis. The class given is cell-based. The method, boiled down: as §1
For assay [20] the target is unchanged. The assay can be described thus: Inhibition of SIX1 in human CaSki cells at 2 to 4 uM after 48 hrs by Western blot analysis. In kind it is cell-based. The conditions noted are these: Ca-Ski. The method, boiled down: as §1
The target in assay [21] is T1, Protein E7 (Human papillomavirus 16). Put plainly: Inhibition of Human papillomavirus type16 derived E7 in human SiHa cells assessed as decrease in cyclin-D1 protein expression at 2 to 4 uM after 48 hrs by Western blot analysis. The class given is cell-based. The essentials:
as §1

Activity calls are given as the source filed them. The calls are words filed in the database; no cut-off is given here.

Casein kinase II subunit alpha (Homo sapiens), sequence (P68400 whole entry, looked up): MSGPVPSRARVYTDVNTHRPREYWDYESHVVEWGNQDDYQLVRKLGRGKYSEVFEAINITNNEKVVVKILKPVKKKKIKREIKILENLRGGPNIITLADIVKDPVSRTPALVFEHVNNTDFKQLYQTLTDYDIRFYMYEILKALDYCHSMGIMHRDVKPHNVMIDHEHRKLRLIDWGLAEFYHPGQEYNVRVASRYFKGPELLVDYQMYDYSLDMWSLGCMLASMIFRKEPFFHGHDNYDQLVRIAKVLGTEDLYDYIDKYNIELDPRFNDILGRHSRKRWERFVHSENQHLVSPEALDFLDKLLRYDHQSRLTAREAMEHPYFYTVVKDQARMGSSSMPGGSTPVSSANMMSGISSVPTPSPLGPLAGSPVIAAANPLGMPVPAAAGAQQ

For `O[C@]12C=C(c3nccc4c3[nH]c3ccccc34)[C@@H]3CCN(CCCC/C=C\CC1)C[C@@]31C[C@@H]3/C=C\CCCCN3[C@H]12` [MANZAMINE A], the inhibition entry (in assay [1]; in assay [4]; in [6]; in the assay on C-33-A [15]; in assay [19]; in assay [20]) was “Active” each time. The inhibition entry in assay [21] was “Active”. The Activity with HeLa is reported as 16.2%; in the assay on C-33-A [2], 24.6%; in the assay with C-33-A [3], 1.8%; in the assay with SiHa [5] it was 13.7%; in the assay on C-33-A [8], 31.3%; in the assay on C-33-A [9], 36.5%. Further, the values for the Activity with Ca-Ski [16], in the assay on C-33-A [17] and with Ca-Ski [18] were 7.8%, 17.4% and 82.4%, respectively. Further, the result in the assay with C-33-A [7] was inactive. The viability at 4 µM in the assay with Ca-Ski [10] was 81.4%; with SiHa [12], 82.5%. Also, the Ratio in assay [11], in assay [13] and in [14] was 10 each time.
